Experimental data reported in ChEMBL document CHEMBL1155242, “Radiolabeled 5-iodo-3'-O-(17beta-succinyl-5alpha-androstan-3-one)-2'-deoxyuridine and its 5'-monophosphate for imaging and therapy of androgen receptor-positive cancers: synthesis and biological evaluation” (J Med Chem, 2009).

Experiments:
[1] = tested on: LNCaP; test: Cytotoxicity against human LNCAP cells expressing androgen receptor assessed as cell survival at 8 uCi/mL after 48 hrs; type: functional
Outline: (§1)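 LNCaP human prostate cancer cells were grown for 48 h with the 125I-labelled compound in the medium, and cell survival was then determined. D37 was expressed as the extracellular concentration in μCi/mL.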

[2] = tested on: Kidney; test: Biodistribution in kidney of athymic NCr mouse xenografted with human OVCAR-3 cells assessed per gram of tissue at an average 39.5 uCi/dose, ip administered 9 days after tumor implantation as six fractionated doses every 4 days measured after 2 weeks of last dose by gamma counting; type: ADME, organism-based; settings: in vivo, 336 h
Outline: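 OVCAR-3-bearing and healthy athymic mice given fractionated ip doses on the six-dose every-4-days schedule; tissues, tumor and lavaged cells γ-counted at necropsy, %ID/g; DNA-bound 125I in cells measured as cpm/cell.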

[3] = tested on: LNCaP; test: Cytotoxicity against human LNCAP cells expressing androgen receptor assessed as drug level required to reduce viable cell count to 37% after 48 hrs; type: functional; outline: as §1
[4] = biological target: T1, Sex hormone-binding globulin (Homo sapiens, UniProt P04278); test: Binding affinity to human sex hormone binding globulin at 20 uCi after 60 mins by size-exclusion HPLC analysis; type: ADME; settings: 1 h
T1 sequence (P04278 whole entry): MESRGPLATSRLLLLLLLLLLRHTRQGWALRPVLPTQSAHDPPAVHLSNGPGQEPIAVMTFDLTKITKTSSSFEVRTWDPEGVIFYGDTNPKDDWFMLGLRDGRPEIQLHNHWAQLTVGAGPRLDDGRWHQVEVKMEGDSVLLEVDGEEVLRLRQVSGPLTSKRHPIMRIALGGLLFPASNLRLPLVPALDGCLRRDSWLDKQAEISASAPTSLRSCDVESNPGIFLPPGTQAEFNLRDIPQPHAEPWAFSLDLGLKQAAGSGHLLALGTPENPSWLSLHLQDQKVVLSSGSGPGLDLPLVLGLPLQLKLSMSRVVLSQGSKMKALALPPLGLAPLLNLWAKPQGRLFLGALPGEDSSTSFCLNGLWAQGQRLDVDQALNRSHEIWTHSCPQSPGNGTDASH
Outline: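 Radioligand incubated 60 min with purified human SHBG or with human, rabbit or mouse serum. Size-exclusion HPLC (TSK3000): 0.1 M potassium phosphate/0.1 M Na2SO4 1:1 pH 6.8 for 20 min, then 0–40% CH3CN over 20 min, held 30 min, 0.7 mL/min.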

[5] = tested on: Serum; test: Stability in mouse serum assessed as time required for formation of [125I]UdR at 10 to 20 uCi/mL after 60 mins by gamma counting; type: ADME, cell-free; settings: 1 h
[6] = biological target: Albumin (Mus musculus, UniProt P07724); test: Binding affinity to mouse serum albumin at 10 to 20 uCi/mL after 60 mins by size-exclusion HPLC analysis; type: ADME; settings: isolated protein, 1 h
Outline: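 Radioiodinated compound incubated 60 min with human, rabbit or mouse serum, or with purified human SHBG. Aliquots analysed on a TSK3000 size-exclusion column: 0.1 M potassium phosphate/0.1 M Na2SO4 (1:1, pH 6.8) for 20 min, then 0–40% CH3CN over 20 min, held 30 min, 0.7 mL/min. Protein-bound versus free radioactivity read from the peaks.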

[7] = Ratio of drug level in tumor to liver in athymic NCr mouse xenografted with human OVCAR-3 cells at 180 uCi, ip administered 9 days after tumor implantation as six fractionated doses every 4 days measured after 72 hrs by gamma counting; type: ADME, organism-based; settings: in vivo
[8] = tested on: LNCaP; test: Cellular uptake in proliferating human LNCAP cells expressing androgen receptor assessed as [125I]UdR retention per cell at 1 to 4 uCi/mL after 24 hrs by gamma counting; type: ADME, cell-based
Outline: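 Proliferating LNCaP monolayers exposed 24 h to a range of radioligand concentrations; whole-cell uptake measured.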

[9] = tested on: OVCAR-3; test: Cytotoxicity against human OVCAR-3 cells expressing androgen receptor assessed as cell survival at 0.01 to 5 uCi/mL after 24 hrs; type: functional
[10] = Chemical stability in RPMI-1640 serum-free medium assessed as intact compound remaining at 12.2 uCi up to 6 hrs by HPLC analysis; type: physicochemical; settings: read-out: Stability
[11] = tested on: Serum; test: Stability in human serum assessed as half life at 10 to 20 uCi/mL by size-exclusion HPLC analysis; type: ADME, cell-free
Outline: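 The compound was incubated with rabbit or human serum at ambient temperature, and aliquots were taken at 1, 5 and 24 h. Aliquots were run on size-exclusion HPLC (TSK3000; 0.1 M potassium phosphate/0.1 M Na2SO4, pH 6.8, then an acetonitrile gradient). Extracts were run on C18 reversed-phase HPLC (water/acetonitrile with 0.07% TFA). Half-lives came from a monoexponential fit.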

[12] = biological target: T2, Sex hormone-binding globulin (Oryctolagus cuniculus, UniProt P15196); test: Binding affinity to rabbit sex hormone binding globulin at 10 to 20 uCi/mL after 60 mins by size-exclusion HPLC analysis; type: ADME; settings: 1 h
T2 sequence (P15196 whole entry): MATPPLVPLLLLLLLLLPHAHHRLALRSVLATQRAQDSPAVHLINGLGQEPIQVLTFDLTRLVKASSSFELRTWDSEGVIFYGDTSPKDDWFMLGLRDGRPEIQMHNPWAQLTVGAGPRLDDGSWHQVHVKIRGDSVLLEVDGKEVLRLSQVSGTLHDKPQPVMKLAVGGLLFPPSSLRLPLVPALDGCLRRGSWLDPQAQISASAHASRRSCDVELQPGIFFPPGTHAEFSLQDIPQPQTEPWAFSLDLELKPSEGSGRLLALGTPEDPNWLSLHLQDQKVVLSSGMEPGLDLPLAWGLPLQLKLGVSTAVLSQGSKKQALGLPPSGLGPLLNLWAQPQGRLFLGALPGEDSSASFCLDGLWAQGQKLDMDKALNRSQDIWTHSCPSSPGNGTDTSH
Outline: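 Radioligand incubated 60 min in rabbit serum; size-exclusion HPLC as for SHBG binding (phosphate/Na2SO4 pH 6.8, then CH3CN gradient) for SHBG-bound peak, with extracts run on C18 for intact compound.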

[13] = Clearance in peritoneum of athymic NCr mouse xenografted with human OVCAR-3 cells assessed as half life at 1.12 uCi, ip by gamma counting; type: ADME, organism-based; settings: in vivo
Outline: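 Peritoneal clearance measured in athymic NCr-nu/nu mice bearing intraperitoneal NIH:OVCAR-3 xenografts after an ip dose of the 125I compound. The peritoneal cavity was lavaged, and 125I was counted in the lavage and in the recovered tumor cells. Half-lives were estimated from the clearance curves.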

[14] = Ratio of drug level in tumor to blood in athymic NCr mouse xenografted with human OVCAR-3 cells at 180 uCi, ip administered 9 days after tumor implantation as six fractionated doses every 4 days measured after 72 hrs by gamma counting; type: ADME, organism-based; settings: tumour
[15] = tested on: OVCAR-3; test: Cytotoxicity against human OVCAR-3 cells expressing androgen receptor at 5 uCi/mL after 24 hrs; type: functional
[16] = tested on: OVCAR-3; test: Stability in human OVCAR-3 cells expressing androgen receptor assessed as half life at 0.1 uCi/mL by silica gel instant thin layer chromatography; type: ADME, cell-based
Outline: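 Breakdown was followed with proliferating NIH:OVCAR-3 cells grown in complete RPMI-1640 medium. The distribution of radioactive products released into the culture medium (parent compound, 125IUdR and its 3′-succinate) was measured over time. Half-life was estimated from the time course.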

Albumin, sequence (P07724 whole entry): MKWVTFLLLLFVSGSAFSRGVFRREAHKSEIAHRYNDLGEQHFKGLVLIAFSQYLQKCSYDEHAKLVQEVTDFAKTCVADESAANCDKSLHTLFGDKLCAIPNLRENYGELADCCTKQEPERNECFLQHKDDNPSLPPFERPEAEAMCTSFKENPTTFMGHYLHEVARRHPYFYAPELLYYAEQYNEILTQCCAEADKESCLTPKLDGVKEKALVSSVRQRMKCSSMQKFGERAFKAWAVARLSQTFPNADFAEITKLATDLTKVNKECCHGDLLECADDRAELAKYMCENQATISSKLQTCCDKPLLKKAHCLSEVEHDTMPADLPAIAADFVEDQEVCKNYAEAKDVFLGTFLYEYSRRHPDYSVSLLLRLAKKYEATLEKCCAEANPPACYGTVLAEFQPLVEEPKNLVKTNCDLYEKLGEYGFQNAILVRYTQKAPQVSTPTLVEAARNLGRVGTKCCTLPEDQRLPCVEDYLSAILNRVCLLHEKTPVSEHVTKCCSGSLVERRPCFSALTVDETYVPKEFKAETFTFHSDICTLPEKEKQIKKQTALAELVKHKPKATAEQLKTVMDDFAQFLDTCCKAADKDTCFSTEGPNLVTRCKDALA

| Structure (SMILES) | Survival [1] | Drug uptake [2] | Activity [3] | Activity [4] | Stability [5] | Activity [6] | Ratio [7] | Bmax [8] | Survival [9] | remaining at 6 h, 12.2 uCi [10] | t1/2 [11] | Activity [12] | t1/2 [13] | Ratio [14] | Activity [15] | t1/2 [16] |
| --- | --- | --- | --- | --- | --- | --- | --- | --- | --- | --- | --- | --- | --- | --- | --- | --- |
| C[C@]12CCC(=O)C[C@@H]1CC[C@@H]1[C@@H]2CC[C@]2(C)[C@@H](OC(=O)CCC(=O)O[C@H]3C[C@H](n4cc([125I])c(=O)[nH]c4=O)O[C@@H]3COP(=O)(O)O)CC[C@@H]12 | 90% | 0.013 %ID | 1.7 uCi/ml | Active | < 10 min |  |  |  |  |  |  |  |  |  |  |  |
| C[C@]12CCC(=O)C[C@@H]1CC[C@@H]1[C@@H]2CC[C@]2(C)[C@@H](OC(=O)CCC(=O)O[C@H]3C[C@H](n4cc([125I])c(=O)[nH]c4=O)O[C@@H]3CO)CC[C@@H]12 |  |  |  |  |  | Not Active | 21.8 | 1.4 ×10⁻⁶ pmol | 95% | 90% | 14.7 h | Active | 26 h | 42.2 | 20% | 3.2 h |
